Screening data from PubChem.
NadD inh: inhibitors of S. aureus NadD, primary screen, biochemical, colorimetric, uHTS. purified NadD enzyme, colorimetric absorbance read-out. inhibition, % at 20 µM. 360,000 tested, 0.78% active. AID 602399, 2012; in the data active means inhibition above about 26%
TPT1 inhibitor: Candida albicans TPT1 enzyme inhibitors, primary screen, biochemical, fluorescence polarization | inhibition, % at 5 µM | tRNA 2'-phosphotransferase TPT1 (Candida albicans SC5314) | recombinant caTPT1, FP RNA substrate dephosphorylation | 300,000 tested, 0.81% active;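 active means inhibition above the mean of all tested compounds plus 3 SD, set per screening campaign, cut at about 24% in these data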
PP1 counter: PP1-alpha phosphatase inhibitors, primary screen, counter-screen for PP5 inhibitor project, biochemical, fluorescence, OMFP substrate, single point | 320,000 tested, 0.9% active | purified PP1alpha | inhibition, % at 6.7 µM | AID 2235, 2010 | Serine/threonine-protein phosphatase PP1-alpha catalytic subunit (Homo sapiens), P62136;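 active means inhibition above the mean inhibition of all tested compounds plus 3 SD, computed separately for each screening campaign, cut at about 15% in these data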
Target sequence (P62136 whole entry, looked up): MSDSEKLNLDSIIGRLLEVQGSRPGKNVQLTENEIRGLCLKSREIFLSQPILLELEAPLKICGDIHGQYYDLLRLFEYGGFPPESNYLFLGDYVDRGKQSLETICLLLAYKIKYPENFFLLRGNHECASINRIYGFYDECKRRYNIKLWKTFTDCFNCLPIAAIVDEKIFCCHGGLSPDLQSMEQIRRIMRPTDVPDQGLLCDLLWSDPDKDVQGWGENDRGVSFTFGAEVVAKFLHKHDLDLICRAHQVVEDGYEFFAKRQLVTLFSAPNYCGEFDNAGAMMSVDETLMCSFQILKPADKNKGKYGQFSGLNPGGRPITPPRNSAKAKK
HNF4A DNA FP: change in binding of human HNF4A to DNA, primary screen, biochemical, fluorescence polarization, FITC-DNA; AID 1224865, 2016; 1 h; 360,000 tested, 0.3% active; activity change, % at 10 µM; in the data active means activity change above about 30%, passing the limit was not always enough
Rpn11 inh: Rpn11 (PSMD14) deubiquitinase inhibitors, primary screen, biochemical, fluorescence polarization, uHTS | 26S proteasome non-ATPase regulatory subunit 14 (Homo sapiens), O00487 | 360,000 tested, 0.59% active | human 26S proteasome, Ub4-pepOG fluorescence polarization; 20S core pre-blocked with epoxomicin | inhibition, % at 20 µM | AID 588493, 2011;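 active means inhibition at 20 µM, scaled to each plate's controls, above about 33%, limit read from the data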
Target sequence (O00487 whole entry, looked up): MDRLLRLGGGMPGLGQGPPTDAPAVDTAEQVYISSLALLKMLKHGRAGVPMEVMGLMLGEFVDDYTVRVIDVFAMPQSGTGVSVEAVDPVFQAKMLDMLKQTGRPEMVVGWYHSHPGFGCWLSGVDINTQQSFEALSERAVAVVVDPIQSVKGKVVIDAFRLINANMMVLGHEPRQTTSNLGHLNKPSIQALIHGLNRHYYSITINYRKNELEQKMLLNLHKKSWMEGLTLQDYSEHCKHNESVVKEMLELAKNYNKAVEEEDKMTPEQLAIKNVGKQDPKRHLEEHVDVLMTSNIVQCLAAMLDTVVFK
CSN inh: inhibitors of CSN-mediated cullin deneddylation, primary screen, biochemical, fluorescence polarization, uHTS; COP9 signalosome complex subunit 5 (Homo sapiens), Q92905; Purified CSN, SCF-Nedd8-OG deneddylation; inhibition, % at 12.5 µM; 360,000 tested, 0.38% active; AID 651999, 2013;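 active means pattern-corrected inhibition above about 35%, with an unprinted fluorescence ratio check between 0.5 and 1.5, limit read from the data, passing the limit was not always enough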
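Test system: purified human Csn5 enzyme expressed in HEK293T cells. Amount: 0.24 nM enzyme. Reagent: SCFSkp2-Nedd8OG substrate at 10 nM final. Schedule: 90 min incubation of compound, enzyme and substrate at room temperature. Detection: fluorescence polarization. Read-out: % inhibition of substrate cleavage by Csn5.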
Rpn11 confirm: Rpn11 (PSMD14) deubiquitinase inhibitors, confirmation, biochemical, fluorescence polarization, single concentration | shares compounds with Rpn11 inh | purified human 26S proteasome, Ub4-pepOG fluorescence polarization; proteasome pretreated with epoxomicin | inhibition, % at 20 µM | 1,900 tested, 29% active | AID 602318, 2012
MMP-2 counter: MMP-2 enzyme inhibition, confirmation, counter-screen for RPN11 inhibitor project, biochemical, fluorescence, single concentration. inhibition, % at 20 µM. AID 602330, 2012. shares compounds with Rpn11 inh. 1,900 tested, 4% active. recombinant MMP-2, FRET peptide cleavage fluorescence;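 further: human MMP-2 activated beforehand with APMA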
Thrombin FP: bovine thrombin protease inhibition, confirmation, counter-screen for Rpn11 inhibitor project, biochemical, fluorescence polarization, single concentration. shares compounds with Rpn11 inh. bovine thrombin cleavage of Ub4-pepOG. inhibition, % at 20 µM. 1,900 tested, 13% active. AID 602333, 2012;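 active means mean inhibition at least 40% at 20 µM, or signal 3 deviations below plate average, so some actives read negative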
Hits are given with their value; – = inactive; · = no result shown; + = active, no number. Shown are actives, neighbours in structure and some others; about 2.7% of the full set was active somewhere. Unless noted, no stated cut-off is given here; in the data, active means inhibition above about 40%; inactive means the rest.

SMILES | NadD inh | TPT1 inhibitor | PP1 counter | HNF4A DNA FP | Rpn11 inh | CSN inh | Rpn11 confirm | MMP-2 counter | Thrombin FP
COc1ccc(NC(=O)COC(=O)c2c(C)noc2C)cc1Cl | – | · | · | – | – | – | · | · | ·
CCCCCC(=O)N1C[C@@H](n2cc(-c3ccc(F)cc3)nn2)[C@H](O)C[C@@H]1c1ccc(Cl)cc1 | – | · | · | – | – | – | · | · | ·
COc1ccccc1N1CCN(S(=O)(=O)CCNC(=O)CC2CCCC2)CC1 | – | · | · | – | – | – | · | · | ·
Cc1cccc2cc(C#N)c(SCC(=O)Nc3ccccc3N3CCOCC3)nc12 | – | – | – | – | 36 | – | – | – | –
COc1cc(C=C2CCCC(=Cc3ccc(OCC4CO4)c(OC)c3)C2=O)ccc1OCC1CO1 (centres undefined) | – | · | · | – | 50.7 | – | – | – | –
CCc1sc(C(=O)N2CCc3cc(OC)c(OC)cc3C2CC(=O)O)cc1C (centres undefined) | – | · | – | – | – | – | · | · | ·
O=C(Nc1ccccc1-c1nc2ccccc2s1)C1=COCCO1 | – | – | – | – | 62 | – | – | – | –
Cc1cc(/C=C(/C#N)c2nc3ccccc3[nH]2)c(C)n1-c1ccccc1C(=O)O | – | – | – | – | 55 | – | 75 | – | 51
CN(C)S(=O)(=O)c1cccc(C(=O)N2CCN(Cc3ccccc3)CC2)c1 | – | – | – | – | 109 | – | – | – | –
CC(=O)Nc1ccc(CN(C)c2c(C)nc3ccc(C(=O)N4CCN(c5ccccc5)CC4)cn23)cc1 | – | · | · | – | – | – | · | · | ·
Cc1ccc(N2CC(C(=O)OCC(=O)Nc3ccccc3C)CC2=O)cc1 (centres undefined) | – | · | – | – | – | – | · | · | ·
O=C(Cc1ccc(Cl)cc1)Nc1ccc2oc(=O)ccc2c1 | – | – | – | – | – | – | · | · | ·
Cc1ccc(/C(O)=C2\C(=O)C(=O)N(CCCN3CCOCC3)C2c2ccccc2F)cc1 (centres undefined) | – | · | · | – | – | – | · | · | ·
CCOC(=O)C1=C(C)Nc2sc(C(=O)c3ccc(C)cc3)c(N)c2C1c1ccc(C(=O)OC)cc1 (centres undefined) | – | – | – | – | 41 | – | – | 41 | –
Fc1ccc(N2CCN(C3=Nc4cccc5cccc3c45)CC2)cc1 | – | – | – | – | 42 | – | – | – | –
N#CC1=C(N)Oc2cc(N)ccc2C1c1cc(Br)cs1 (centres undefined) | – | · | · | – | 73 | – | – | – | –
COc1ccc(Cn2nnnc2C(c2cc(OC)ccc2OC)N2CCC(C(N)=O)CC2)cc1 (centres undefined) | – | – | – | – | 125 | – | – | – | –
COc1ccc(Nc2nc(-c3c[nH]c4ccccc34)cs2)cc1 | – | – | – | – | 48.2 | – | – | – | –
O=c1cc(CN2CCCCCCC2)c2ccccc2o1 | – | · | · | – | 46 | – | – | – | –
CC1=C(C(=O)Nc2ccccc2Cl)C(c2ccc(N(C)C)cc2)NC(=O)N1 (centres undefined) | – | – | – | – | 64.0 | – | – | – | –
Cc1ccc2nc(SCC(=O)c3c(N)n(C)c(=O)n(C)c3=O)[nH]c2c1 | – | – | – | – | 44 | – | – | – | –
CCOC(=O)Cn1c(=NC(=O)c2ccc([N+](=O)[O-])s2)sc2ccccc21 | – | – | – | – | 44.5 | – | – | – | –
CCOC(=O)C1C(=O)NC(SCC(=O)OC)=C(C#N)C1c1ccccc1OCC (centres undefined) | – | – | – | – | – | – | · | · | ·
CCCN(C(=O)c1cccc(-n2cccc2)c1)c1c(N)n(Cc2ccccc2)c(=O)[nH]c1=O | – | – | – | – | – | – | · | · | ·
COc1cc(Cl)ccc1OC1(C)CCN(Cc2cccc(OC)c2OC)C1 (centres undefined) | – | · | · | – | – | – | · | · | ·
SMILES | NadD inh | TPT1 inhibitor | PP1 counter | HNF4A DNA FP | Rpn11 inh | CSN inh | Rpn11 confirm | MMP-2 counter | Thrombin FP
CCOCCCNC(=O)N[C@@H](Cc1ccccc1)C(=O)OC | – | – | – | – | 58 | – | – | – | –
Cc1cccc(C=Nc2ccc3c4c(cccc24)CC3)c1O | – | – | – | – | – | – | · | · | ·
CC(=O)n1cc([C@H]2C=C(C(=O)Nc3ccccc3)O[C@@H](OCc3ccc(CO)cc3)C2)c2ccccc21 | – | – | – | – | 42 | – | 44 | – | –
CCOC(=O)c1c(NC(=O)CSc2ncccn2)sc2c1CCN(Cc1ccccc1)C2 | – | · | · | – | – | – | · | · | ·
Cc1ccccc1OC(C)C(=O)N1CCN(c2ccccn2)CC1 (centres undefined) | – | – | – | – | – | – | · | · | ·
Cn1ccc2cc(NC(=O)Nc3cccnc3)ccc21 | – | – | – | – | 66 | – | – | – | –
COc1ccc(O)c(/C=N/NC(=O)c2ccc(OCc3cccc(Br)c3)cc2)c1 | – | – | – | 43.8 | 53.9 | – | 55.5 | – | –
COc1ccccc1Cc1c(-c2ccc(Cl)cc2)nc2ccc(Br)cn12 | – | · | · | – | 41 | – | 41 | – | 51
CC1NC(=O)c2cc3ccccc3cc2-n2c1nc1ccc(F)cc1c2=O (centres undefined) | – | · | · | – | – | – | · | · | ·
CCOc1ccc(-c2cc(C(=O)NCCCn3ccnc3)c3ccccc3n2)cc1 | – | – | – | – | – | – | · | · | ·
COc1ccc2cc(C(=O)C3CCCN(Cc4cnc(N5CCOCC5)s4)C3)ccc2c1 (centres undefined) | – | – | – | – | 42 | – | – | – | –
O=C1c2ccccc2C(=O)c2cc(N3CCCCC3)ccc21 | – | · | · | – | 42.9 | – | – | – | –
CN(Cc1ccccc1)S(=O)(=O)c1ccc(NC(=O)c2ccccc2C(=O)O)cc1 | – | – | – | – | – | – | · | · | ·
COc1ccccc1Cc1c(-c2ccc(C)cc2)nc2ccc(Br)cn12 | – | · | · | – | 48 | 100 | – | – | –
CCNc1nc(-c2cc(C)n(Cc3ccco3)c2C)cs1 | – | – | – | – | – | – | · | · | ·
